This passage reports IC50 and Activity results from ChEMBL document CHEMBL1141802, “Sesquiterpenoid metabolites with antiplasmodial activity from a Caribbean gorgonian coral, Eunicea sp” (J Nat Prod, 2005).

The nature of experiment [1]: Cytotoxicity against human […] cells. Type of experiment: functional, cell-based.
Experiment [2] has as its system MOLT-4. Kind of experiment: Cytotoxicity against human MOLT4 cells. Type of experiment: functional, cell-based.
Experiment [3] relates to CCRF-CEM. Put plainly: Cytotoxicity against human CCRF-CEM cells. Type of experiment: functional, cell-based.
For experiment [4], the system named is Plasmodium falciparum. Kind of experiment: Antimalarial activity against chloroquine-resistant Plasmodium falciparum W2 by Picogreen dye fluorimetry. Type of experiment: functional, organism-based. The essentials:
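Fluorometric growth-inhibition assay on chloroquine-resistant W2 strain, detecting parasite DNA by PicoGreen intercalation. Result expressed as IC50 in μg/mL.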

The test system of experiment [5] is HL-60(TB). Kind of experiment: Cytotoxicity against human HL-60(TB) cells. Type of experiment: functional, cell-based.
Experiment [6] concerns MCF7. Put plainly: Cytotoxicity against human MCF7 cells. Type of experiment: functional, cell-based.
Experiment [7] concerns M-phase inducer phosphatase (Cdc25). Kind of experiment: Inhibition of Cdc25.
The target of experiment [8] is Cyclin-dependent kinase 1/cyclin B1 (Homo sapiens) (UniProt P06493+P14635). Put plainly: Inhibition of Cdc2/cyclin B.
Experiment [9] concerns Mycobacterium tuberculosis. Kind of experiment: Antimicrobial activity against Mycobacterium tuberculosis H37Rv at 6.25 ug/mL. The class given is functional, organism-based.

In brackets after ≈: the same amount, converted by molar mass. Activity calls are given as the source filed them. No cut-off for these calls is given here.

One may read the IC50 as the concentration needed to halve the response being measured. Low values mean higher potency, high ones lower potency.

Chain of Cyclin-dependent kinase 1/cyclin B1 (Homo sapiens) (P06493 whole entry, looked up): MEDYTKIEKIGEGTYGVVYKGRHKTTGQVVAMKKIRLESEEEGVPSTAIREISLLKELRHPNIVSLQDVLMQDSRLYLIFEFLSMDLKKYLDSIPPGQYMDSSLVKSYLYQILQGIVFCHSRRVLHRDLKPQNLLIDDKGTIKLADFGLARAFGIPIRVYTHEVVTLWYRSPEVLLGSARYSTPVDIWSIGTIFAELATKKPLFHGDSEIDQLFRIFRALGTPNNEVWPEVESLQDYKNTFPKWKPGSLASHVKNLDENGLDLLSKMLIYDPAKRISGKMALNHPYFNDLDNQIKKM
Chain of Cyclin-dependent kinase 1/cyclin B1 (Homo sapiens) (P14635 whole entry, looked up): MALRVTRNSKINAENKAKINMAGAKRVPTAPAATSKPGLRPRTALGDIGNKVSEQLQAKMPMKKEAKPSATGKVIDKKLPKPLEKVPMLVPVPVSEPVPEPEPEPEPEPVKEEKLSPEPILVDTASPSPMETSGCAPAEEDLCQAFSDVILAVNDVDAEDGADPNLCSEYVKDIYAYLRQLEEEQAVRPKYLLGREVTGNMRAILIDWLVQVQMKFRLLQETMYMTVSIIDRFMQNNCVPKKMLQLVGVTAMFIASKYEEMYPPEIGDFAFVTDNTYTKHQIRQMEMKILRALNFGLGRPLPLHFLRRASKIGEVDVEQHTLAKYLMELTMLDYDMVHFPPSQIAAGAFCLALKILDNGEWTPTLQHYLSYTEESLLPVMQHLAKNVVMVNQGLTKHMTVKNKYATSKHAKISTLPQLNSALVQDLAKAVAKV

With `C=C1CC[C@@H]2[C@H](/C=C(\C)CC[C@@H]1O)OC(=O)[C@H]2C`, the IC50 in [1] stood at 90.4 µg/mL (≈ 361 µM); in experiment [2] it was 19.6 µg/mL (≈ 78.3 µM); in experiment [3], 31.3 µg/mL (≈ 125 µM); in [4] it was 18 µg/mL (≈ 71.9 µM); in [5] it was 51.5 µg/mL (≈ 206 µM); in experiment [6], 82.2 µg/mL (≈ 328 µM).

Turning to `C=C1CC[C@@H](C(C)=O)[C@@H](OC(=O)/C=C/C(C)(C)O)/C=C(\C)CC[C@@H]1O`, the result in experiment [7] and in [8] was inactive. In experiment [4], this molecule displayed an IC50 of 14 µg/mL (≈ 39.9 µM).

Turning to `C=C[C@@]1(C)CC[C@@H](C(C)=O)[C@@H](OC(=O)/C=C/C(C)(C)O)[C@@H]1C(=C)C`, the result in [9] was inactive.

As for `C=C1CC[C@H](O)[C@@]2(C)CC[C@@H]3[C@@H](OC(=O)[C@H]3C)[C@H]12`, the result in [9] was inactive. Moreover, the concentration for half-maximal inhibition (IC50) in experiment [4] is 14 µg/mL (≈ 55.9 µM).

In the case of `C=C[C@@]1(C)CCC2=C(C)C(=O)O[C@H]2[C@@H]1C(=C)C`, in [4], the IC50 was above 50 µg/mL.

For the molecule `C=C1CC[C@H](O)[C@@]2(C)CC[C@@H](C(C)=O)[C@@H](OC(=O)/C=C/C(C)(C)O)[C@H]12`, the outcome in experiment [9] was inactive. The molecule also registered an IC50 in [4] of 10 µg/mL (≈ 28.5 µM).

For the molecule `C=C1CC[C@@H](C(C)=O)[C@@H](OC(=O)/C=C/C(C)(C)O)/C=C(\C)CCC1=O`, the result in experiment [7], in experiment [8] and in [9] was inactive. The half-inhibitory concentration (IC50) in experiment [4] was found to be 16 µg/mL (≈ 45.9 µM).
